Results from publication PMC6447045 (Nature chemical biology, 2019).

How the values were obtained:
[1] = tested on: HIF-2 (EPO and NDRG1) and HIF-1 (PGK1) target genes in Hep3B cells; test: qPCR in Hep3B cells, PHD inhibitors and HIF-2α agonist co-treatment; assay type: cell-based; details: 10 μM PHD inhibitor alone
In short: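 Hep3B cells were grown in DMEM with 10% FBS in 6-well plates. They were pretreated with 10 μM molidustat or roxadustat for 8 h, then 5 μM agonist was added (final DMSO 0.1%). After a further 24 h, RNA was isolated and reverse-transcribed. Target mRNAs were quantified by SYBR Green real-time PCR and normalized to ACTB in the same sample.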

[2] = tested on: HIF-2 target genes in 786-O cells; test: qPCR of endogenous HIF-2 target genes in 786-O cells; assay type: cell-based; details: 24 hours, PT2385 0.01-10 μM, T1001, M1001, M1002 10 μM
In short: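 786-O cells were grown in RPMI1640 with 10% FBS in 6-well plates at 37 °C, 5% CO2. Compound was given at various concentrations with 0.1% DMSO, and DMSO alone served as control. After 24 h, RNA was isolated and converted to cDNA. SYBR Green real-time PCR was normalized to ACTB. Values are mean ± s.d., n=3 independent cultures.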

[3] = tested on: HIF-2 and HIF-1 target genes in Hep3B cells; test: qPCR of HIF target genes in Hep3B cells under hypoxia; assay type: cell-based; details: hypoxia (1% O2), 10 μM, 8 h
HIF-1α-ARNT heterodimer = HIF-1α-ARNT heterodimer (Mus musculus, UniProt Q61221); test: TR-FRET-based in vitro binding assay, HIF-1α-ARNT; assay type: biochemical

| SMILES | effect on HIF-1 selective target gene (PGK1) [1] | increase of expression of HIF-2 target genes (EPO and NDRG1) [1] | effect on expression of endogenous HIF-2 target genes [2] | effect on expression of HIF-2 specific and HIF-1 specific genes [3] | effect on HIF-1α-ARNT subunit interactions (HIF-1α-ARNT heterodimer) |
| --- | --- | --- | --- | --- | --- |
| Cc1nc(C(=O)NCC(=O)O)c(O)c2ccc(Oc3ccccc3)cc12 [roxadustat] | relatively small effects | 3–5 fold |  |  |  |
| CS(=O)(=O)c1ccc(Oc2cc(F)cc(C#N)c2)c2c1[C@H](O)C(F)(F)C2 [PT2385, (S)-3-((2,2-Difluoro-1-hydroxy-7-(methylsulfonyl)-2,3-dihydro-1 H-inden-4-yl)oxy)-5-fluorobenzonitrile] |  |  | dose-dependent inhibitory activity | decreased the expression of HIF-2 specific genes (VEGF, EPO and NDRG1) but not the HIF-1 specific gene (PGK1) | no PT2385 effect |
| O=c1c(-n2ccnn2)c[nH]n1-c1cc(N2CCOCC2)ncn1 [molidustat] | relatively small effects | 3–5 fold |  |  |  |
